Experimental data taken from ChEMBL document CHEMBL5360632, “Quinazolinone Compounds Have Potent Antiviral Activity against Zika and Dengue Virus” (J Med Chem, 2023).
pEC50: −log10 of the molar value. Calls of active or inactive are those of the source. The rule behind the calls is not given here.

Legend:
Zika virus [1] = experiment: Antiviral activity against ZIKV […] infected in Vero cells assessed as reduction in viral titer at 1 uM preinoculated virus for 2 hrs with cells followed by washout of unattached viruses and further incubated with compound for 46 hrs starting from 2 hrs post washout by MTT assay relative to control; format: functional; set-up: scale not given: the % may be the effect or the level left
How it was run: (§1)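 Cells inoculated with 0.1 MOI virus for 2h, then unattached virus removed by PBS wash. Compound at 1 μM added either right after washout (0h-posttreatment) or 2h after washout (2h-posttreatment). Incubated to 48h at 37 °C, then supernatant TCID50 determined by end-point dilution with CPE/MTT read-out in quadruplicate on Vero cells, relative to untreated.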

dengue virus type 3 = experiment: Antiviral activity against Dengue virus serotype 3 7431 infected in Vero cells assessed as inhibition of viral replication pretreated for 2 hrs followed by replacement with fresh medium containing compound and measured after 48 hrs by MTT assay; format: functional, organism-based; conditions: Dengue virus, 7431, Vero
How it was run: (§2)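 Monolayers of 2 × 10^4 cells/well in DMEM with 2% FBS. Infected at 0.1 MOI together with compound for 2h. Wells washed with PBS, then fresh medium with compound added in duplicate and incubated 48h at 37 °C. Supernatant titred by end-point dilution: half-log dilutions on Vero monolayers in quadruplicate for 5–7 days, CPE by microscope then MTT. TCID50 compared with untreated; EC50 from dose-response fit of ≥2 independent experiments.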

Zika virus [2] = experiment: Antiviral activity against ZIKV FLR infected in human U87 cells assessed as inhibition of viral replication at 10 uM pretreated with compounds for 2 hrs followed by replacement with fresh medium containing compound and measured after 48 hrs by MTT assay relative to control; format: functional; conditions: U-87 MG, time 50 hrs; how it was run: as §2
Zika virus [3] = experiment: Antiviral activity against ZIKV FLR infected in Vero cells assessed as reduction in NS5 viral protein level at 1 to 3 uM incubated for 48 hrs by Western blot analysis; format: functional, organism-based; conditions: dose 1-3 µM
How it was run: (§3)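 8 × 10^5 Vero cells infected at MOI 0.1 for 2h. Virus removed and cells cultured 48h in fresh medium with 2% FBS plus compound. Cells lysed in ice-cold RIPA buffer and equal total protein separated by SDS-PAGE, then transferred to PVDF. Probed with antibodies to ZIKV NS3, capsid and NS5, with β-actin as loading reference.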

Zika virus [4] = experiment: Antiviral activity against ZIKV FLR infected in Vero cells assessed as reduction in number of viral RNA copies by qRT-PCR analysis; format: functional, organism-based; conditions: dose 0.3-10 µM
How it was run: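 Viral RNA measured in cell supernatant after compound treatment. Copies/mL calculated from a standard curve.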

Zika virus [5] = experiment: (§4) Antiviral activity against ZIKV FLR infected in Vero cells assessed as inhibition of viral replication by measuring reduction in cytopathic effect at 1 uM preincubated with compounds for 2 hrs followed by replacement with fresh media containing compounds and further incubated for 48 hrs in presence of 1 mM GSH by MTT assay; format: functional, organism-based; conditions: time 50.0 hrs; how it was run: as §2
dengue virus type 2 = experiment: Antiviral activity against Dengue virus serotype 2 K0049 infected in Vero cells assessed as inhibition of viral replication pretreated for 2 hrs followed by replacement with fresh medium containing compound and measured after 48 hrs by MTT assay; format: functional, organism-based; how it was run: as §2
Zika virus [6] = experiment: as §4, with “measured after” for “further incubated for”, “hrs” for “hrs in presence of 1 mM GSH”, “assay relative to control” for “assay”; format: functional; conditions: time 50 hrs; how it was run: as §2
Zika virus [7] = experiment: Antiviral activity against ZIKV FLR infected in human U87 cells assessed as inhibition of viral replication pretreated with compounds for 2 hrs followed by replacement with fresh medium containing compound and measured after 48 hrs by MTT assay; format: functional, organism-based; conditions: U-87 MG; how it was run: as §2
Zika virus [8] = experiment: as §4, with “10” for “1”, “measured after” for “further incubated for”, “hrs” for “hrs in presence of 1 mM GSH”, “assay relative to control” for “assay”; format: functional; conditions: time 50 hrs; how it was run: as §2
Zika virus [9] = experiment: Antiviral activity against ZIKV FLR infected in human U87 cells assessed as inhibition of viral replication at 3 uM pretreated with compounds for 2 hrs followed by replacement with fresh medium containing compound and measured after 48 hrs by MTT assay relative to control; format: functional; conditions: U-87 MG, time 50 hrs; how it was run: as §2
Zika virus [10] = experiment: Antiviral activity against ZIKV FLR infected in Vero cells assessed as reduction in viral titer at 1 uM preinoculated virus for 2 hrs with cells followed by washout of unattached viruses and further incubated with compound for 48 hrs by MTT assay relative to control; format: functional; set-up: scale not given: the % may be the effect or the level left; how it was run: as §1
Zika virus [11] = experiment: Antiviral activity against ZIKV FLR infected in human U87 cells assessed as inhibition of viral replication at 0.3 uM pretreated with compounds for 2 hrs followed by replacement with fresh medium containing compound and measured after 48 hrs by MTT assay relative to control; format: functional; conditions: U-87 MG, time 50 hrs; how it was run: as §2
Zika virus [12] = experiment: as §4, with “0.3” for “1”, “measured after” for “further incubated for”, “hrs” for “hrs in presence of 1 mM GSH”, “assay relative to control” for “assay”; format: functional; set-up: scale not given: the % may be the effect or the level left; conditions: time 50 hrs; how it was run: as §2
Zika virus [13] = experiment: Antiviral activity against ZIKV FLR infected in human U87 cells assessed as inhibition of viral replication at 1 uM pretreated with compounds for 2 hrs followed by replacement with fresh medium containing compound and measured after 48 hrs by MTT assay relative to control; format: functional; conditions: U-87 MG, time 50 hrs; how it was run: as §2
Zika virus [14] = experiment: Antiviral activity against ZIKV FLR infected in Vero cells assessed as reduction in NS3 viral protein level at 1 to 3 uM incubated for 48 hrs by Western blot analysis; format: functional, organism-based; conditions: dose 1-3 µM; how it was run: as §3
Zika virus [15] = experiment: Antiviral activity against ZIKV FLR infected in mosquito C6/36 cells assessed as inhibition of viral replication pretreated with compounds for 2 hrs followed by replacement with fresh medium containing compound and measured after 48 hrs bt MTT assay; format: functional, organism-based; how it was run: as §2
U-87 MG = experiment: Cytotoxicity against human U87 cells assessed as reduction in cell viability; format: toxicity, cell-based; conditions: u-87mg atcc
Zika virus [16] = experiment: (§5) Antiviral activity against ZIKV FLR infected in Vero cells assessed as inhibition of viral replication by measuring reduction in cytopathic effect preincubated with compounds for 2 hrs followed by replacement with fresh media containing compounds and measured after 48 hrs by MTT assay; format: functional, organism-based; how it was run: as §2
Zika virus [17] = experiment: Antiviral activity against ZIKV FLR infected in Vero cells assessed as reduction in capsid protein level at 1 to 3 uM incubated for 48 hrs by Western blot analysis; format: functional, organism-based; conditions: dose 1-3 µM; how it was run: as §3
Zika virus [18] = experiment: Antiviral activity against ZIKV HN16 infected in Vero cells assessed as inhibition of viral replication by measuring reduction in cytopathic effect preincubated with compounds for 2 hrs followed by replacement with fresh media containing compounds and measured after 48 hrs by MTT assay; format: functional, organism-based; how it was run: as §2
Zika virus [19] = experiment: as §5, with “effect at >=3 uM” for “effect”, “assay relative to control” for “assay”; format: functional; set-up: scale not given: the % may be the effect or the level left; conditions: time 50 hrs; how it was run: as §2

SMILES: COc1cccc(/C=C/c2nc3ccc(N4CCOCC4)cc3c(=O)n2-c2cccc(C(C)(C)C)c2)n1
- Activity (Zika virus [1]): 68%
- pEC50 (dengue virus type 3): 6.92
- inhibition at 10 µM (Zika virus [2]): > 99.9%
- Activity (Zika virus [3]): Active
- Activity (Zika virus [4]): Dose-Dependent Effect
- Activity (Zika virus [5]): Active
- pEC50 (dengue virus type 2): 6.68
- inhibition at 1 µM (Zika virus [6]): 90%
- pEC50 (Zika virus [7]): 7.00
- inhibition at 10 µM (Zika virus [8]): 99.9%
- inhibition at 3 µM (Zika virus [9]): 99%
- Activity (Zika virus [10]): 68%
- inhibition at 0.3 µM (Zika virus [11]): 90%
- Activity (Zika virus [12]): 68%
- inhibition at 1 µM (Zika virus [13]): 97%
- Activity (Zika virus [14]): Active
- pEC50 (Zika virus [15]): 6.64
- CC50 (U-87 MG): > 20000 nM
- pEC50 (Zika virus [16]): 6.74
- Activity (Zika virus [17]): Active
- pEC50 (Zika virus [18]): 7.07
- Activity (Zika virus [19]): >99.9%
